Where “and” joins values, the source holds several entries; their conditions need not be identical. Equal entries are not always repeated.
Tests used:
[1] = tested on: Fibroblast; test: Multiplex assay against human fibroblast; assay type: toxicity, cell-based
Procedure, shortened: (§1)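 At seeding, live cells were stained with Hoechst33342, BioTracker Green Microtubule Cytoskeleton Dye, MitoTracker Red and Annexin V Alexa Fluor 680. After compound addition they were imaged on a CQ1 microscope at 37°C and 5% CO2, and CellPathfinder machine-learning gating sorted them into Hoechst high-intensity objects or normal cells, with normal cells further split into healthy, pyknosed or fragmented nuclei and pyknosed cells into mitotic or apoptotic. Tubulin, mitochondrial-mass and membrane-permeability phenotypes are given as per cents of cells with healthy nuclei.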

[2] = tested on: HEK-293T; test: Multiplex assay against HEK293T; assay type: toxicity, cell-based; details: human; procedure, shortened: as §1
[3] = 12 h, 1 µM, compound concentration 1 uM
[4] = 12 h, 10 µM, compound concentration 10 uM
[5] = 24 h, 1 µM, compound concentration 1 uM
[6] = 24 h, 10 µM, compound concentration 10 uM
[7] = 48 h, 1 µM, compound concentration 1 uM
[8] = 48 h, 10 µM, compound concentration 10 uM

O=C(Nc1ccccc1Br)N[C@@H]1CCN(c2ccc(C(F)(F)F)cn2)C1 [SB-705498]
Population Apoptotic (%) [1, 3]: 20% and 15.79%
Population Healthy Nuclei (%) [1, 3]: 43.71% and 74.07%
Population Hoechst High Intensity Objects (%) [1, 3]: 0%
Population Membrane Permeable-Phenotype (%) [1, 3]: 3.03% and 0%
Population Mitochondria Different-Phenotype (%) [1, 3]: 12.12% and 8.57%
Population Mitotic Cells (%) [1, 3]: 80% and 84.21%
Population Normal (%) [1, 3]: 100%
Population Pyknosed Nuclei (%) [1, 3]: 29.8% and 20.11%
Population Tubulin-Different-Phenotype (%) [1, 3]: 33.33% and 14.29%
Total Cell Count [1, 3]: 151 and 189
Population Apoptotic (%) [1, 4]: 10.94% and 22.22%
Population Fragmented Nuclei (%) [1, 4]: 10.95% and 8.47%
Population Healthy Nuclei (%) [1, 4]: 57.21% and 76.27%
Population Hoechst High Intensity Objects (%) [1, 4]: 0%
Population Membrane Permeable-Phenotype (%) [1, 4]: 3.48% and 7.41%
Population Mitochondria Different-Phenotype (%) [1, 4]: 15.65% and 15.56%
Population Mitotic Cells (%) [1, 4]: 89.06% and 77.78%
Population Normal (%) [1, 4]: 100%
Population Pyknosed Nuclei (%) [1, 4]: 31.84% and 15.25%
Population Tubulin-Different-Phenotype (%) [1, 4]: 15.65% and 42.22%
Total Cell Count [1, 4]: 201 and 177
Population Apoptotic (%) [1, 5]: 15.62% and 20%
Population Healthy Nuclei (%) [1, 5]: 57.14% and 83%
Population Hoechst High Intensity Objects (%) [1, 5]: 0%
Population Membrane Permeable-Phenotype (%) [1, 5]: 3.12% and 1.81%
Population Mitochondria Different-Phenotype (%) [1, 5]: 11.46% and 8.43%
Population Mitotic Cells (%) [1, 5]: 84.38% and 80%
Population Normal (%) [1, 5]: 100%
Population Pyknosed Nuclei (%) [1, 5]: 19.05% and 12.5%
Population Tubulin-Different-Phenotype (%) [1, 5]: 30.21% and 13.86%
Total Cell Count [1, 5]: 168 and 200
Population Apoptotic (%) [1, 6]: 18.03% and 12%
Population Fragmented Nuclei (%) [1, 6]: 9.01% and 6.59%
Population Healthy Nuclei (%) [1, 6]: 64.81% and 78.44%
Population Hoechst High Intensity Objects (%) [1, 6]: 0%
Population Membrane Permeable-Phenotype (%) [1, 6]: 5.3% and 5.34%
Population Mitochondria Different-Phenotype (%) [1, 6]: 9.93% and 20.61%
Population Mitotic Cells (%) [1, 6]: 81.97% and 88%
Population Normal (%) [1, 6]: 100%
Population Pyknosed Nuclei (%) [1, 6]: 26.18% and 14.97%
Population Tubulin-Different-Phenotype (%) [1, 6]: 29.8% and 41.98%
Total Cell Count [1, 6]: 233 and 167
Population Apoptotic (%) [1, 7]: 25% and 18.18%
Population Fragmented Nuclei (%) [1, 7]: 16.97% and 7.55%
Population Healthy Nuclei (%) [1, 7]: 73.33% and 87.26%
Population Hoechst High Intensity Objects (%) [1, 7]: 0%
Population Membrane Permeable-Phenotype (%) [1, 7]: 3.31% and 0.54%
Population Mitochondria Different-Phenotype (%) [1, 7]: 12.4% and 3.24%
Population Mitotic Cells (%) [1, 7]: 75% and 81.82%
Population Normal (%) [1, 7]: 100%
Population Pyknosed Nuclei (%) [1, 7]: 9.7% and 5.19%
Population Tubulin-Different-Phenotype (%) [1, 7]: 12.4% and 13.51%
Total Cell Count [1, 7]: 165 and 212
Population Apoptotic (%) [1, 8]: 31.25% and 21.43%
Population Fragmented Nuclei (%) [1, 8]: 9.02% and 8.28%
Population Healthy Nuclei (%) [1, 8]: 84.43% and 83.43%
Population Hoechst High Intensity Objects (%) [1, 8]: 0%
Population Membrane Permeable-Phenotype (%) [1, 8]: 1.46% and 9.93%
Population Mitochondria Different-Phenotype (%) [1, 8]: 12.62% and 5.67%
Population Mitotic Cells (%) [1, 8]: 68.75% and 78.57%
Population Normal (%) [1, 8]: 100%
Population Pyknosed Nuclei (%) [1, 8]: 6.56% and 8.28%
Population Tubulin-Different-Phenotype (%) [1, 8]: 17.48% and 42.55%
Total Cell Count [1, 8]: 244 and 169
Population Apoptotic (%) [2, 3]: 7.52% and 7.03%
Population Fragmented Nuclei (%) [2, 3]: 0.88% and 1.23%
Population Hoechst High Intensity Objects (%) [2, 3]: 0.29% and 0%
Population Membrane Permeable-Phenotype (%) [2, 3]: 0.99% and 0%
Population Mitochondria Different-Phenotype (%) [2, 3]: 31.53% and 18.75%
Population Mitotic Cells (%) [2, 3]: 92.48% and 92.97%
Population Normal (%) [2, 3]: 99.71% and 100%
Population Pyknosed Nuclei (%) [2, 3]: 39.23% and 79.01%
Total Cell Count [2, 3]: 340 and 162
Population Apoptotic (%) [2, 4]: 12.68% and 20.16%
Population Fragmented Nuclei (%) [2, 4]: 2.69% and 4.05%
Population Hoechst High Intensity Objects (%) [2, 4]: 1.52% and 0%
Population Membrane Permeable-Phenotype (%) [2, 4]: 0.9% and 7.69%
Population Mitochondria Different-Phenotype (%) [2, 4]: 31.53% and 23.08%
Population Mitotic Cells (%) [2, 4]: 87.32% and 79.84%
Population Normal (%) [2, 4]: 98.48% and 100%
Population Pyknosed Nuclei (%) [2, 4]: 54.62% and 87.16%
Population Tubulin-Different-Phenotype (%) [2, 4]: 17.12% and 46.15%
Total Cell Count [2, 4]: 264 and 148
Population Apoptotic (%) [2, 5]: 16.92% and 17.07%
Population Fragmented Nuclei (%) [2, 5]: 1.6% and 1.17%
Population Healthy Nuclei (%) [2, 5]: 75.22% and 26.9%
Population Hoechst High Intensity Objects (%) [2, 5]: 0.18% and 0%
Population Membrane Permeable-Phenotype (%) [2, 5]: 2.37% and 2.17%
Population Mitochondria Different-Phenotype (%) [2, 5]: 11.37% and 2.17%
Population Mitotic Cells (%) [2, 5]: 83.08% and 82.93%
